Active and inactive are the calls of the source. The calls are words filed in the database; no cut-off is given here. Square brackets hold non-standard residues; d marks the D form. Peptide text beside a SMILES is read from it. * marks the point of attachment. Phe(4-NO2) = N[C@@H](Cc1ccc([N+](=O)[O-])cc1)C(=O)O; Phe(4-NH2) = Nc1ccc(C[C@H](N)C(=O)O)cc1; Propionyl = CCC(=O)*; Bz = O=C(c1ccccc1)*
Legend:
Hepatitis B virus [1] = assay: Antiviral activity against HBV in human HepG2(2.2.15) cells assessed as inhibition of HBsAg production after 9 days by enzyme immunoassay; type: functional, organism-based
Summary of the method: (§1)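 2.2.15 cells seeded at 1.0 × 10⁵ cells/mL in MEM with 10% FBS for 24 h. After attachment, exposed to 50, 25 or 12.25 µg/mL in fresh DMEM, 4 wells per concentration, for 9 d, with medium changed every 3 d. Supernatant HBsAg and HBeAg measured by semiquantitative EIA kits on days 6 and 9. Untreated cells as control. Run twice.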

Hepatitis B virus [2] = assay: Antiviral activity against HBV in human HepG2(2.2.15) cells assessed as inhibition of HBeAg production after 9 days by enzyme immunoassay; type: functional, organism-based; summary of the method: as §1
Hepatitis B virus [3] = assay: Antiviral activity against HBV in human HepG2(2.2.15) cells assessed as inhibition of viral genome replication after 9 days by Southern blot hybridization; type: functional, organism-based; details: HepG2 2.2.15, 216 h
Summary of the method: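 Confluent 2.2.15 cultures in RPMI 1640 with 2% FBS received daily doses, with medium and drug renewed each day. Intracellular HBV DNA quantified by Southern blot hybridization. IC50 calculated by […].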

[4] = Cytotoxicity against human HepG2(2.2.15) cells treated for 9 days measured after 24 hrs of last treatment by neutral red uptake assay; type: cell-based; details: read-out: TC50
Summary of the method: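 Confluent 2.2.15 cells treated as for the antiviral assay, 0.2 mL medium per well, with untreated control wells on each plate. Neutral red dye uptake read as absorbance at 510 nm relative to untreated cells, 24 h after day 9 of treatment.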

[5] = Selectivity index, ratio of TC50 for human HepG2(2.2.15) cells to IC50 for HBV

IC50 (Hepatitis B virus [3]) [µM]	Compound	Activity (Hepatitis B virus [1])	Activity (Hepatitis B virus [2])	CC50 at 216 h [4] [µM]	Selectivity Index [5]
	CC(=O)Nc1ccc(C[C@H](NC(=O)[C@H](Cc2ccccc2)NC(=O)c2ccccc2)C(=O)O)cc1 (Bz-Phe-[Phe(4-NH2)](Ac)-OH)	inactive	inactive		
2.33	O=C(N[C@@H](Cc1ccccc1)C(=O)N[C@H](CO)Cc1ccccc1)c1ccc(Cl)cc1	inactive	inactive	65.8	28.29
	O=C(N[C@@H](Cc1ccc([N+](=O)[O-])cc1)C(=O)N[C@H](CO)Cc1ccccc1)c1ccccc1	inactive	inactive	119	
25.4	O=C(N[C@@H](Cc1ccccc1)C(=O)N[C@@H](Cc1ccccc1)C(=O)O)c1ccccc1 (Bz-Phe-Phe-OH)	inactive	inactive	313	12.36
54.2	O=C(N[C@@H](Cc1ccc([N+](=O)[O-])cc1)C(=O)N[C@@H](Cc1ccccc1)C(=O)O)c1ccccc1 (Bz-[Phe(4-NO2)]-Phe-OH)	inactive	inactive	841	15.52
	O=C(N[C@@H](Cc1ccccc1)C(=O)N[C@H](CO)Cc1ccccc1)c1ccccc1Cl	inactive	inactive	382	
82.4	Nc1ccn([C@@H]2CS[C@H](CO)O2)c(=O)n1 [LAMIVUDINE]			3430	41.59
	CC(=O)Nc1ccc(C[C@@H](CO)NC(=O)[C@H](Cc2ccccc2)NC(=O)c2ccccc2)cc1	inactive	inactive	164	
	O=C(N[C@@H](Cc1ccccc1)C(=O)N[C@H](CO)Cc1ccc([N+](=O)[O-])cc1)c1ccccc1	inactive	inactive	117	
	O=C(N[C@@H](Cc1ccccc1)C(=O)N[C@@H](Cc1ccc(O)cc1)C(=O)O)c1ccccc1 (Bz-Phe-Tyr-OH)	inactive	inactive		
3.94	CC(=O)Nc1ccc(C[C@H](NC(=O)c2ccccc2)C(=O)N[C@H](CO)Cc2ccccc2)cc1	inactive	inactive	93.8	23.82
	O=C(N[C@@H](Cc1ccccc1)C(=O)N[C@H](CO)Cc1ccccc1)c1ccccc1	inactive	inactive	574	
	Cc1ccc(C(=O)N[C@@H](Cc2ccccc2)C(=O)N[C@H](CO)Cc2ccccc2)cc1	inactive	inactive	1860	
60.5	Cc1cccc(C(=O)N[C@@H](Cc2ccccc2)C(=O)N[C@H](CO)Cc2ccccc2)c1	inactive	inactive	185	3.06
	CCC(=O)Nc1ccc(C[C@H](NC(=O)[C@H](Cc2ccccc2)NC(=O)c2ccccc2)C(=O)O)cc1 (Bz-Phe-[Phe(4-NH2)](Propionyl)-OH)	inactive	inactive	1150	

— ChEMBL document CHEMBL1153412, “Synthesis and anti-hepatitis B virus activities of Matijing-Su derivatives” (Bioorg Med Chem, 2009)
